FN deposition inh: fibronectin deposition inhibition; inhibition, % at 12.6 µM; 0.086% of 350,000 active; AH1F fibroblasts, Alexa488-fibronectin deposition fluorescence, overnight;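 active = mean inhibition across replicates of 30% or more, regardless of how many single replicates reach that level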;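 note: positive control wells lacked labelled fibronectin entirely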
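Measured by – fluorescence 485/525 nm · System – AH1F fibroblast monolayer, labelled fibronectin deposition · Amount – 10000 cells per well · Buffer or medium – serum-reduced DMEM (2% serum) · Doses – single dose, pinned · Also added – fluorescent fibronectin at 24 nM final · Schedule – 1 h cell attachment, overnight exposure to compound and label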
APOBEC3A inh: inhibitors of human APOBEC3A DNA deaminase | inhibition, % at 20 µM | 0.41% of 330,000 active | recombinant A3A, FAM/TAMRA ssDNA deamination fluorescence | P31941 | AID 493011;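 active = at least 40% inhibition at 20 µM here, with at most 30% in a related deaminase screen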;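 note: plate controls were A3A with DMSO for no effect and wells lacking A3A enzyme for full effect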
Target sequence (P31941 whole entry, looked up): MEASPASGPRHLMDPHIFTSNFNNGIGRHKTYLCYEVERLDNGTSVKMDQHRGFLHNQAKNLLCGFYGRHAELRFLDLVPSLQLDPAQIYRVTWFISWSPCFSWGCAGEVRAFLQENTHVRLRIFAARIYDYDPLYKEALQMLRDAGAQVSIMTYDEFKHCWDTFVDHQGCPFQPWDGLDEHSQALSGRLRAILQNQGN
APOBEC3G inh: blocks human APOBEC3G single-stranded DNA deamination; 0.28% of 330,000 active; Q9HC16; recombinant A3G, ssDNA deamination FAM/TAMRA fluorescence; inhibition, % at 20 µM; AID 493012;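 active = inhibition of at least 40% at 20 µM, with no more than 30% in the related APOBEC3A deaminase screen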;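 note: plate controls were DMSO wells with A3G for no effect and wells lacking A3G enzyme for full effect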
ABHD5 PLIN5 PPI: inhibitors of human ABHD5-perilipin-5 interaction; Split G. princeps luciferase complementation, luminescence, 4 h; inhibition, % at 4 µM; 0.78% of 360,000 active;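 active = inhibition above the mean inhibition across every tested compound plus 3 SD, cut at about 22% in these data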;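 note: 0% = DMSO only wells and the 100% control is not disclosed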
A3G conf: confirmation of human APOBEC3G DNA deaminase inhibitors | shares compounds with APOBEC3G inh | recombinant A3G ssDNA deaminase, UDG/FAM-TAMRA fluorescence | inhibition, % at 20 µM | 72% of 890 active | AID 493152;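 active = inhibition reaching a set limit in any replicate at 20 µM, the limit being 80% of the first screen's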
UDG A3G counter: E. coli UDG inhibition in APOBEC3G counter-screen; shares compounds with APOBEC3G inh; UDG counterscreen, FAM/TAMRA oligo fluorescence; inhibition, % at 20 µM; 710 tested, under 10 active; AID 504715;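 active = compounds giving 40% or more inhibition at 20 µM in any one of the three replicates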;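 note: plate controls were DMSO wells with UDG and oligo for no effect and DMSO wells lacking both for full effect; inhibitors lower the FAM signal released by uracil excision and alkaline cleavage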
Target sequence (P12295 whole entry, looked up): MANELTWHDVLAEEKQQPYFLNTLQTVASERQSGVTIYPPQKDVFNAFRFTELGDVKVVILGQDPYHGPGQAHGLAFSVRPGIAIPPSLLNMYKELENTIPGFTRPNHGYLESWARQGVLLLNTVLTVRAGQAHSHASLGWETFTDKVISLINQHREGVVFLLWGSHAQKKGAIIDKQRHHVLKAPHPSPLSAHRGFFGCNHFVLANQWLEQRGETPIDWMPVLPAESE
An asterisk follows results filed as active; · = no result given. Shown are actives, neighbours in structure and some others; about 1.2% of the full set was active somewhere.

SMILES | FN deposition inh | APOBEC3A inh | APOBEC3G inh | ABHD5 PLIN5 PPI | A3G conf | UDG A3G counter
O=C(Nc1nc(-c2ccccn2)cs1)Nc1ccc(F)cc1F | -3 | 2 | 60* | -8 | 68* | -5
Cc1ccccc1C(=O)NNC(=S)NC(=O)COc1ccccc1 | · | -8 | 44* | -14 | 64* | -2
c1cncc(-c2nn3c(Cn4cnc5ccccc54)nnc3s2)c1 | · | -1 | 53* | 2 | 13 | 3
O=C(CC1Sc2ncnn2C1=O)Nc1ccc(Br)cc1 (configuration not stated) | 2 | -1 | 41* | 7 | 70* | -3
COc1ccc(N2C(=O)N(Cc3ccc(C)cc3)c3ccccc3S2(=O)=O)cc1 | 3 | 5 | 47* | 2 | -1 | ·
Cc1cc(=O)n2[nH]c(-c3ccsc3-n3c(C)ccc3C)cc2n1 | 1 | 29 | 43* | 7 | 44* | -5
CN1C(=O)c2cc(NC(=O)c3ccno3)ccc2OC[C@H]2O[C@@H](CC(=O)NC3Cc4ccccc4C3)CC[C@@H]21 | 4 | · | · | · | · | ·
COc1ccc(C(CC(=O)N2CCCC2)c2c(OC)cc(OC)c3ccc(=O)oc23)cc1 (configuration not stated) | 6 | 7 | -3 | 1 | · | ·
CCn1c(SCC(=O)Nc2ccc(OC)c(OC)c2)nnc1-c1ccco1 | -7 | -4 | 43* | 1 | -5 | -4
COc1ccc(/C=N/n2c(-c3n[nH]c4c3CCC4)n[nH]c2=S)cc1 | 3 | -8 | 40* | -3 | 74* | -2
Cc1cc(OCC(=O)N(C)c2ccccc2)cc2c1C(=O)CC(C)(C)O2 | 4 | 2 | 59* | 4 | 1 | ·
Cc1ccccc1-c1cnc2c(c1)C(=O)N([C@@H](C)CO)C[C@@H](C)[C@@H](CN(C)C(=O)c1ccc(F)cc1)O2 | -7 | · | · | · | · | ·
Cc1cc(=O)oc2cc(NC(=O)C3CCCC3)ccc12 | 3 | -2 | 57* | 3 | 4 | 4
CC(C)OC(=O)CSc1nnc(-c2ccc(C(C)(C)C)cc2)n1N | -4 | 3 | 42* | -10 | 28 | ·
CCN1C(=O)CS/C1=N\S(=O)(=O)c1ccc(Cl)cc1 | 3 | 6 | -10 | -3 | · | ·
CC(Sc1ccc2nnc(-c3ccc(F)cc3)n2n1)C(=O)O (configuration not stated) | 4 | 0 | 42* | 5 | 52* | -3
Cc1cc(NC(=O)CSc2ccc(-c3ccc(Br)cc3)nn2)no1 | · | -2 | -5 | 2 | · | ·
Cc1ccc(SSc2cc(C)ccc2N)c(N)c1 | -2 | 2 | 79* | 7 | 86* | ·
O=C(NCc1ccco1)c1cc(-c2cccs2)nc2ccccc12 | -2 | 1 | -3 | 9 | · | ·
COc1ccc(NC(=O)/C(C#N)=C\c2ccc(N3CCOCC3)o2)cc1 | -3 | -10 | -20 | 13 | · | ·
N#C[C@H]1[C@H](c2ccc(C#CC3CCCC3)cc2)[C@@H](CO)N1C(=O)c1cccc(F)c1 | -12 | · | · | · | · | ·
CCN(CC)S(=O)(=O)c1cccc(NC(=O)COC(=O)/C=C/c2ccco2)c1 | 3 | 15 | -1 | -5 | · | ·
CSc1nc2c(c(=O)[nH]c(=O)n2C)n1Cc1ccc(Cl)cc1 | -2 | 1 | 53* | -2 | 56* | -3
S=c1nc(-c2ccccc2)n(-c2ccccc2)[nH]1 | -2 | -6 | 48* | 0 | 87* | -2
COc1ccc(OC)c(/C=N/n2c(-c3n[nH]c4c3CCC4)n[nH]c2=S)c1 | 1 | -6 | 42* | 5 | 83* | -2
SMILES | FN deposition inh | APOBEC3A inh | APOBEC3G inh | ABHD5 PLIN5 PPI | A3G conf | UDG A3G counter
COC(=O)c1sc(=S)n(-c2cccc(Cl)c2)c1N | · | 2 | 54* | 3 | 30* | -3
COc1cc(C(=S)N2CCN(c3cccc(Cl)c3)CC2)ccc1O | -2 | -1 | 50* | 10 | 40* | -4
CCCNC(=O)N1[C@@H]2CNC[C@H]1C2c1ccc(-c2ccc(C)cc2)cc1 (some centres not stated) | 0 | · | · | · | · | ·
Cc1cc(C)nc(NS(=O)(=O)c2ccc(NC(=O)CN3C(=O)c4ccccc4C3=O)cc2)n1 | · | 0 | -1 | · | · | ·
O=C(C[C@H]1C[C@@H]2c3cc(NC(=O)C4CCC4)ccc3O[C@@H]2[C@@H](CO)O1)NCC1CC1 | -1 | · | · | · | · | ·
S=c1[nH]nc(COc2ccccc2)n1/N=C/c1ccco1 | -5 | -4 | 59* | -3 | 71* | -2
C[C@H](CO)N1C[C@H](C)[C@H](CN(C)C(=O)CN(C)C)Oc2cc(C#CC(C)(C)O)ccc2S1(=O)=O | 8 | · | · | · | · | ·
O=C(Nc1cc(F)ccc1F)N1CCCCN2[C@H](CO)[C@H](c3ccc(C4=CCCCC4)cc3)[C@H]2C1 | -4 | · | · | · | · | ·
O=C(C[C@H]1CC[C@@H](NC(=O)c2ccncc2)[C@H](CO)O1)NCC1CC1 | 6 | · | · | · | · | ·
CO[C@@H]1CN(C)C(=O)c2cc(NC(=O)C3CC3)ccc2OC[C@H](C)N(CC2CCOCC2)C[C@H]1C | -8 | · | · | · | · | ·
O=C(O)C1CC(c2ccc(F)cc2)=NO1 (configuration not stated) | · | 23 | 74* | -3 | 73* | 3
COc1cccc(OCCNc2cc(N3CCCCC3)ccc2[N+](=O)[O-])c1 | · | 1 | 1 | 4 | · | ·
COc1ccc(S(=O)(=O)N(CC(=O)NC(C)C)Cc2ccccc2)cc1 | -10 | 5 | -1 | -4 | · | ·
CN(C)c1ccc(NC(=O)C(=O)C2C(=O)Nc3ccccc32)cc1 (configuration not stated) | 5 | 0 | -1 | 7 | · | ·
CCOc1ccc(N2C(=O)CC(Sc3nc(C)cc(C)n3)C2=O)cc1 (configuration not stated) | · | 3 | -1 | -2 | · | ·
CCc1cnc(N2[C@H](C#N)[C@@H](c3ccc(C#CCC4CCCC4)cc3)[C@@H]2CO)s1 | -17 | · | · | · | · | ·
COc1ccc(N2C(=O)CS(=O)C(c3ccccc3)C2=O)cc1 (configuration not stated) | -3 | -4 | 54* | 3 | 90* | -4
CCOC(=O)CCSc1nc(C)c2cc(OC)ccc2n1 | · | 4 | 8 | 1 | · | ·
CC1(CCc2ccccc2)NC(=S)N(c2ccc(Cl)cc2)N1 (configuration not stated) | -5 | 1 | 57* | 6 | 12 | ·
CCC1(C)CC(C(N)=S)CCO1 (configuration not stated) | 3 | 1 | 57* | -3 | 45* | 4
Cc1cc(-c2csc(N)n2)c(C)n1C | · | 7 | 44* | -2 | 17* | -3
O=C(Nc1ccc2c(c1)OCCO2)C(c1ccncc1)n1c(=O)c(-c2ccco2)nc2ccccc21 (configuration not stated) | 0 | · | · | 11 | · | ·
C[C@@H]1CC=CC[C@@H](c2ccccc2)NC(=O)[C@H](Cc2ccccc2)N(C)C(=O)c2ccccc2O1 (mixture of isomers) | 3 | · | · | · | · | ·
CN(C)C(=O)c1cccc(-c2ccc3c(c2)[C@H]2[C@H](CCN2Cc2ccccc2F)[C@@H](CO)N3)c1 | 15 | · | · | · | · | ·
CC(O)CC(C(=O)NNc1ccccc1)C(=O)NNc1ccccc1 (configuration not stated) | -7 | -2 | 44* | -4 | 1 | -3
C[C@@H]1CN([C@H](C)CO)C(=O)c2cc(C#Cc3ccccc3)cnc2O[C@@H]1CN(C)C(=O)CN(C)C | 4 | · | · | · | · | ·
CN1CCN(C(=O)c2sc(=S)n(-c3ccccc3)c2N)CC1 | -10 | -4 | 66* | 4 | 81* | 2
O=c1[nH]c(SCc2n[nH]c(=S)n2-c2ccccc2)nc2ccccc12 | · | -3 | 60* | -6 | 86* | -4
